The source made the active and inactive calls. The rule behind the calls is not given here.
How the values were obtained:
[1] = test system: Human immunodeficiency virus 1; assay: Antiviral activity against wild type HIV1 NL4-3 infected in human MT4 cells assessed as inhibition of virus-induced cytopathic effect after 5 days by MTT assay; type: functional, organism-based; settings: Human immunodeficiency virus 1, NL4-3, MT4, 120 h
How it was run: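 Lymphoid MT-4 cells infected with wild-type HIV-1 NL4-3. […] Values are means ± SD from at least three experiments.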

[2] = test system: Human immunodeficiency virus 1; assay: Antiviral activity against HIV1 harboring reverse transcriptase K103N mutant infected in human MT4 cells assessed as inhibition of virus-induced cytopathic effect after 5 days by MTT assay; type: functional, organism-based; settings: Human immunodeficiency virus 1, MT4, 120 h
[3] = test system: Human immunodeficiency virus 1; assay: Antiviral activity against HIV1 harboring reverse transcriptase Y181C mutant infected in human MT4 cells assessed as inhibition of virus-induced cytopathic effect after 5 days by MTT assay; type: functional, organism-based; settings: Human immunodeficiency virus 1, MT4, 120 h
[4] = test system: Human immunodeficiency virus 1; assay: Antiviral activity against HIV1 harboring reverse transcriptase Y188L mutant infected in human MT4 cells assessed as inhibition of virus-induced cytopathic effect after 5 days by MTT assay; type: functional, organism-based; settings: Human immunodeficiency virus 1, MT4, 120 h
[5] = Cytotoxicity against human MT4 cells after 5 days by MTT assay; type: cell-based
How it was run: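 Noninfected lymphoid MT-4 cells were exposed to compound. […] Values are means ± SD from at least three experiments.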

[6] = Selectivity index, ratio of CC50 for human MT4 cells to EC50 for wild type HIV1 NL4-3; type: toxicity, cell-based; settings: read-out: Ratio CC50/EC50
[7] = test system: Human immunodeficiency virus 1; assay: Resistance ratio of EC50 for HIV1 harboring reverse transcriptase K103N mutant to EC50 for wild type HIV1 NL4-3; type: functional
How it was run: (§1)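 MT-4 cells, MTT read-out of HIV-induced cytopathic effect; fold resistance calculated as EC50 against the drug-resistant strain divided by EC50 against WT NL4-3; EC50 values are means ± SD from at least three experiments.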

[8] = test system: Human immunodeficiency virus 1; assay: Resistance ratio of EC50 for HIV1 harboring reverse transcriptase Y181C mutant to EC50 for wild type HIV1 NL4-3; type: functional; how it was run: as §1
[9] = test system: Human immunodeficiency virus 1; assay: Resistance ratio of EC50 for HIV1 harboring reverse transcriptase Y188L mutant to EC50 for wild type HIV1 NL4-3; type: functional; how it was run: as §1
[10] = Ratio of TMC120 CC50 to compound CC50 for human MT4 cells; type: ADME, cell-based
[11] = test system: Human immunodeficiency virus 1; assay: Resistance ratio of ID50 for HIV1 reverse transcriptase K103N mutant to ID50 HIV1 wild type reverse transcriptase
[12] = test system: Human immunodeficiency virus 1; assay: Resistance ratio of ID50 for HIV1 reverse transcriptase L100I mutant to ID50 HIV1 wild type reverse transcriptase
[13] = test system: Human immunodeficiency virus 1; assay: Resistance ratio of ID50 for HIV1 reverse transcriptase Y181I mutant to ID50 HIV1 wild type reverse transcriptase
[14] = test system: Human immunodeficiency virus 1; assay: Resistance ratio of ID50 for HIV1 reverse transcriptase V106A mutant to ID50 HIV1 wild type reverse transcriptase
[15] = test system: Human immunodeficiency virus 1; assay: Resistance ratio of ID50 for HIV1 reverse transcriptase Y188L mutant to ID50 HIV1 wild type reverse transcriptase
[16] = target: Human immunodeficiency virus type 1 reverse transcriptase (Human immunodeficiency virus 1) (UniProt Q72547); assay: Noncompetitive inhibition of HIV1 wild type reverse transcriptase using varying concentration of varying polyrA/oligodT by steady state kinetic analysis
How it was run: (§2)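 Recombinant RT (WT or K103N), RNA-dependent DNA polymerase activity with poly(rA)/oligo(dT) 10:1 and [3H]-dTTP (1 Ci/mmol), 8% final DMSO; steady-state kinetics at fixed inhibitor concentrations, one substrate (nucleic acid or nucleotide) varied while the other kept saturating.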

[17] = target: Human immunodeficiency virus type 1 reverse transcriptase (Human immunodeficiency virus 1) (UniProt Q72547); assay: Noncompetitive inhibition of HIV1 wild type reverse transcriptase using varying concentration of [3H]dTTP by steady state kinetic analysis; how it was run: as §2
[18] = test system: Human immunodeficiency virus type 1 reverse transcriptase (Human immunodeficiency virus 1), Q72547 [K103N]; assay: Noncompetitive inhibition of HIV1 reverse transcriptase K103N mutant using varying concentration of varying polyrA/oligodT by steady state kinetic analysis; how it was run: as §2
[19] = test system: Human immunodeficiency virus type 1 reverse transcriptase (Human immunodeficiency virus 1), Q72547 [K103N]; assay: Noncompetitive inhibition of HIV1 reverse transcriptase K103N mutant using varying concentration of [3H]dTTP by steady state kinetic analysis; how it was run: as §2
[20] = target: Human immunodeficiency virus type 1 reverse transcriptase (Human immunodeficiency virus 1) (UniProt Q72547)
[21] = test system: Human immunodeficiency virus type 1 reverse transcriptase (Human immunodeficiency virus 1), Q72547 [K103N]
[22] = test system: Human immunodeficiency virus type 1 reverse transcriptase (Human immunodeficiency virus 1), Q72547 [L100I]
[23] = test system: Human immunodeficiency virus type 1 reverse transcriptase (Human immunodeficiency virus 1), Q72547 [Y181I]
[24] = test system: Human immunodeficiency virus type 1 reverse transcriptase (Human immunodeficiency virus 1), Q72547 [V106A]

SMILES: Cc1c(N)nc(Nc2ccc(C#N)cc2)nc1[C@H](C)c1c(F)cccc1F
- EC50 [1]: 0.1 nM
- EC50 [2]: 0.8 nM
- EC50 [3]: 31 nM
- EC50 [4]: 7.1 nM
- CC50 at 120 h [5]: 31000 nM
- selectivity ratio [6]: 300000
- Ratio EC50 [7]: 8
- Ratio EC50 [8]: 300
- Ratio EC50 [9]: 70
- selectivity ratio [10]: 10
- Ratio [11]: 1
- Ratio [12]: 20
- Ratio [13]: 90
- Ratio [14]: 0.04
- Ratio [15]: 0.4
- inhibition [16]: Active
- inhibition [17]: Active
- inhibition [18]: Active
- inhibition [19]: Active
- ID50 [20]: 8 nM
- ID50 [21]: 8 nM
- ID50 [22]: 150 nM
- ID50 [23]: 750 nM
- ID50 [24]: 0.3 nM

SMILES: Cc1cc(C)c(Nc2ccnc(Nc3ccc(C#N)cc3)n2)c(C)c1 [DAPIVIRINE]
- EC50 [1]: 0.6 nM
- CC50 at 120 h [5]: 3000 nM

SMILES: O=C1Nc2ccc(Cl)cc2[C@@](C#CC2CC2)(C(F)(F)F)O1 [EFAVIRENZ]
- EC50 [1]: 7.3 nM
- EC50 [3]: 10 nM
- CC50 at 120 h [5]: 3200 nM

SMILES: CCCN(C)c1nc(C(C)c2c(F)cccc2F)c(C)c(=O)[nH]1 (racemic)
- EC50 [1]: 1.9 nM
- EC50 [2]: 16.5 nM
- EC50 [3]: 17 nM
- EC50 [4]: 49 nM
- CC50 at 120 h [5]: > 78000 nM
- selectivity ratio [6]: > 41000
- Ratio EC50 [7]: 9
- Ratio EC50 [8]: 9
- Ratio EC50 [9]: 26
- Ratio [11]: 6
- Ratio [12]: 6
- Ratio [13]: 40
- Ratio [14]: 0.6
- Ratio [15]: 50
- ID50 [20]: 30 nM
- ID50 [21]: 174 nM
- ID50 [22]: 177 nM
- ID50 [23]: 1260 nM
- ID50 [24]: 19 nM

SMILES: Cc1c(N)nc(Nc2ccc(C#N)cc2)nc1[C@@H](C)c1c(F)cccc1F
- EC50 [1]: 1000 nM
- EC50 [2]: 4500 nM
- EC50 [3]: > 38000 nM
- EC50 [4]: 6500 nM
- CC50 at 120 h [5]: 38000 nM
- selectivity ratio [6]: 40
- Ratio EC50 [7]: 4
- Ratio EC50 [9]: 6
- Ratio [11]: 1.3
- Ratio [14]: 0.3
- Ratio [15]: 3
- ID50 [20]: 180 nM
- ID50 [21]: 240 nM
- ID50 [22]: > 15000 nM
- ID50 [23]: > 20000 nM
- ID50 [24]: 64 nM

SMILES: CCCN(C)c1nc([C@@H](C)c2c(F)cccc2F)c(C)c(=O)[nH]1
- EC50 [1]: 15000 nM
- EC50 [2]: > 78000 nM
- EC50 [3]: > 78000 nM
- EC50 [4]: > 78000 nM
- CC50 at 120 h [5]: > 78000 nM
- selectivity ratio [6]: > 5.2
- Ratio [12]: 0.4
- Ratio [14]: 0.1
- ID50 [20]: 975 nM
- ID50 [21]: > 20000 nM
- ID50 [22]: 350 nM
- ID50 [23]: > 20000 nM
- ID50 [24]: 120 nM

SMILES: Cc1ccnc2c1NC(=O)c1cccnc1N2C1CC1 [NEVIRAPINE]
- EC50 [3]: > 7500 nM
- EC50 [4]: > 7500 nM
- CC50 at 120 h [5]: 7500 nM
- selectivity ratio [6]: 58
- Ratio EC50 [7]: 47
- Ratio [11]: 20
- Ratio [13]: 87

SMILES: CCCN(C)c1nc([C@H](C)c2c(F)cccc2F)c(C)c(=O)[nH]1
- EC50 [1]: 1.3 nM
- EC50 [2]: 11 nM
- EC50 [3]: 13 nM
- EC50 [4]: 28 nM
- CC50 at 120 h [5]: 75000 nM
- selectivity ratio [6]: 58000
- Ratio EC50 [7]: 8
- Ratio EC50 [8]: 10
- Ratio EC50 [9]: 22
- Ratio [11]: 48
- Ratio [12]: 50
- Ratio [13]: 200
- Ratio [14]: 1.5
- Ratio [15]: 100
- inhibition [16]: Active
- inhibition [17]: Active
- inhibition [18]: Active
- inhibition [19]: Active
- ID50 [20]: 2 nM
- ID50 [21]: 96 nM
- ID50 [22]: 96 nM
- ID50 [23]: 450 nM
- ID50 [24]: 3 nM
